Source: ChEMBL document CHEMBL4020840, “Synthesis and Biological Evaluation of Selenium-Containing 4-Anilinoquinazoline Derivatives as Novel Antimitotic Agents” (J Med Chem, 2018)
Structures can show the parent of a compound that is named as a salt. Each block holds one compound with its values, some of them ahead of it. Calls of active or inactive are those of the source. The calls are words filed in the database; no cut-off is given here.

Legend:
[1] = tested on: A549; assay: Antimigratory activity against human A549 cells assessed as suppression of wound healing at 4 nM after 24 hrs by phase contrast microscopic method; assay type: functional, cell-based
Outline: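 Scratch wound assay: A549 plated at 5 × 10⁴ cells/dish and grown 24 h before scraping with a 10 μL tip. Medium then swapped to serum-free DMEM containing compound (4 nM) for 24 h. After a PBS wash, wound images taken at 0 and 24 h; at least three independent experiments.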

[2] = species: Sus scrofa; assay: Inhibition of porcine brain tubulin polymerization at 7.5 uM measured every 60 secs for 90 mins by DAPI staining based fluorescence assay relative to control
Outline: (§1)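 Purified tubulin was tested in a kit assay. Final buffer: 80 mM PIPES sesquisodium (pH 6.9), 2.0 mM MgCl₂, 0.5 mM EGTA, 1 mM GTP, 10.2% glycerol. Compound (0.1–10 μM) was prewarmed at 37 °C for 1 min before tubulin was added. DAPI reporter fluorescence (ex 340 / em 410 nm) was read every 60 s for 90 min. Area under the curve gave percent inhibition versus control and the IC50.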

[3] = tested on: A549; assay: Antitumor activity against human A549 cells xenografted in Balb/c mouse assessed as tumor growth inhibition at 2.5 mg/kg, ip treated once in 2 days for 10 days relative to control; assay type: functional; details: read-out: TGI
Outline: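 Male BALB/c nude mice, 5 weeks old, 18−20 g. Right flank injected sc with 0.1 mL of 1 × 10⁷ cells/mL log-phase A549 in FBS-free DMEM. At ~100 mm³, randomised into groups of 5 and dosed ip every 2 days; vehicle controls got equal volume. Tumour volume (0.5 × length × width²) and body weight recorded every 2 days.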

[4] = tested on: A549/CDDP; assay: Growth inhibition of human A549/CDDP cells after 48 hrs by MTT assay; assay type: functional, cell-based
Outline: (§2)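 MTT assay: log-phase cells plated at 5 × 10³/well for 24 h, then exposed to a range of test concentrations for 48 h. MTT (5 mg/mL) added for 4 h, formazan dissolved in DMSO, absorbance read at 570 nm. IC50 is the concentration giving 50% growth inhibition, from dose-response curves; at least three independent experiments, mean ± SE.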

[5] = Growth inhibition of human HepG2/DOX cells after 48 hrs by MTT assay; assay type: functional, cell-based; outline: as §2
[6] = tested on: A549; assay: Induction of apoptosis in human A549 cells assessed as necrotic cells at 4 nM after 48 hrs by Annexin V-FITC/propidium iodide staining based flow cytometry relative to control; assay type: functional
[7] = tested on: A549; assay: Cell cycle arrest in human A549 cells assessed as accumulation at G2/M phase at 4 nM after 12 hrs by propidium iodide staining based flow cytometry (reference value: 10.13%); assay type: functional
Outline: (§3)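 A549 seeded in six-well plates at 3 × 10⁵ cells/well and treated for 12 or 24 h; vehicle 0.01% DMSO. Cells fixed overnight in ice-cold 70% ethanol, treated with RNase A at 37 °C for 30 min, then stained with PI at 4 °C for 30 min. About 10 000 events acquired by flow cytometry at 488 nm; three experiments.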

[8] = tested on: A549; assay: Induction of apoptosis in human A549 cells assessed as necrotic cells at 2 nM after 24 hrs by Annexin V-FITC/propidium iodide staining based flow cytometry (reference value: 0.10%); assay type: functional
[9] = Inhibition of porcine brain tubulin polymerization measured every 60 secs for 90 mins by DAPI staining based fluorescence assay; set-up: species or system Sus scrofa; outline: as §1
[10] = tested on: A549; assay: Induction of apoptosis in human A549 cells assessed as live cells at 4 nM after 48 hrs by Annexin V-FITC/propidium iodide staining based flow cytometry (reference value: 98.49%); assay type: functional
[11] = tested on: A549; assay: Induction of apoptosis in human A549 cells assessed as late apoptotic cells at 2 nM after 48 hrs by Annexin V-FITC/propidium iodide staining based flow cytometry (reference value: 0.03%); assay type: functional
[12] = tested on: A549; assay: Cell cycle arrest in human A549 cells assessed as accumulation at G2/M phase at 4 nM after 24 hrs by propidium iodide staining based flow cytometry (reference value: 10.13%); assay type: functional; outline: as §3
[13] = tested on: A549; assay: Induction of apoptosis in human A549 cells assessed as early apoptotic cells at 2 nM after 24 hrs by Annexin V-FITC/propidium iodide staining based flow cytometry (reference value: 0.98%); assay type: functional
[14] = tested on: HCT-116; assay: Growth inhibition of human HCT116 cells after 48 hrs by MTT assay; assay type: functional, cell-based; details: HCT-116, 48 h; outline: as §2
[15] = Selectivity index, ratio of IC50 for human BJ cells to IC50 for human A549 cells; assay type: functional
Outline: (§4)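 MTT assay in normal cells and A549: seeding at 5 × 10³ cells/well for 24 h, 48 h compound exposure, then 5 mg/mL MTT for 4 h, DMSO solubilisation and absorbance at 570 nm. IC50 values came from dose–response curves of at least three independent experiments. Selectivity ratio = IC50 in normal cells / IC50 in A549.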

[16] = tested on: A549; assay: Induction of apoptosis in human A549 cells assessed as early apoptotic cells at 2 nM after 48 hrs by Annexin V-FITC/propidium iodide staining based flow cytometry (reference value: 1.48%); assay type: functional
[17] = tested on: HeLa; assay: Antiproliferative activity against human HeLa cells after 48 hrs by MTT assay; assay type: functional, cell-based; outline: as §2
[18] = tested on: A549; assay: Growth inhibition of human A549 cells after 48 hrs by MTT assay; assay type: functional, cell-based; details: A549, 48 h
[19] = Selectivity index, ratio of IC50 for HLF to IC50 for human A549 cells; outline: as §4
[20] = tested on: A549; assay: Induction of apoptosis in human A549 cells assessed as late apoptotic cells at 4 nM after 24 hrs by Annexin V-FITC/propidium iodide staining based flow cytometry (reference value: 0.08%); assay type: functional
[21] = tested on: LoVo; assay: Growth inhibition of human LoVo cells after 48 hrs by MTT assay; assay type: functional, cell-based; outline: as §2
[22] = tested on: MDA-MB-231; assay: Growth inhibition of human MDA-MB-231 cells after 48 hrs by MTT assay; assay type: functional, cell-based; details: MDA-MB-231, 48 h; outline: as §2
[23] = tested on: A549; assay: Induction of apoptosis in human A549 cells assessed as live cells at 4 nM after 24 hrs by Annexin V-FITC/propidium iodide staining based flow cytometry (reference value: 98.84%); assay type: functional
[24] = tested on: RKO; assay: Growth inhibition of human RKO cells after 48 hrs by MTT assay; assay type: functional, cell-based; outline: as §2
[25] = tested on: L02; assay: Antiproliferative activity against human LO2 cells after 48 hrs by MTT assay; assay type: cell-based; details: L02, 48 h; outline: as §2
[26] = tested on: A549; assay: Induction of apoptosis in human A549 cells assessed as necrotic cells at 4 nM after 24 hrs by Annexin V-FITC/propidium iodide staining based flow cytometry (reference value: 0.10%); assay type: functional
[27] = tested on: A549; assay: Induction of apoptosis in human A549 cells assessed as early apoptotic cells at 4 nM after 48 hrs by Annexin V-FITC/propidium iodide staining based flow cytometry (reference value: 1.48%); assay type: functional
[28] = tested on: A549; assay: Induction of apoptosis in human A549 cells assessed as live cells at 2 nM after 48 hrs by Annexin V-FITC/propidium iodide staining based flow cytometry (reference value: 98.49%); assay type: functional
[29] = tested on: A549; assay: Induction of apoptosis in human A549 cells assessed as early apoptotic cells at 4 nM after 24 hrs by Annexin V-FITC/propidium iodide staining based flow cytometry (reference value: 0.98%); assay type: functional
[30] = Selectivity index, ratio of IC50 for human LO2 cells to IC50 for human A549 cells; assay type: functional; outline: as §4
[31] = tested on: A549; assay: Induction of apoptosis in human A549 cells assessed as necrotic cells at 2 nM after 48 hrs by Annexin V-FITC/propidium iodide staining based flow cytometry relative to control; assay type: functional
[32] = Antiproliferative activity against HLF after 48 hrs by MTT assay; assay type: cell-based; details: Homo sapiens; outline: as §2
[33] = tested on: A549; assay: Induction of apoptosis in human A549 cells assessed as late apoptotic cells at 4 nM after 48 hrs by Annexin V-FITC/propidium iodide staining based flow cytometry (reference value: 0.03%); assay type: functional
[34] = tested on: MGC-803; assay: Antiproliferative activity against human MGC803 cells after 48 hrs by MTT assay; assay type: functional, cell-based; details: MGC-803, 48 h; outline: as §2
[35] = Resistance factor, ratio of IC50 for human A549/CDDP cells to IC50 for human A549 cells; assay type: functional
Outline: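 MTT assay: log-phase cells were seeded at 5 × 10³/well for 24 h, then exposed to a concentration series for 48 h. MTT (5 mg/mL) was added for 4 h, formazan was dissolved in DMSO, and A570 was read. IC50 values came from dose–response curves of at least three independent experiments. Resistance factor = IC50 in the resistant line / IC50 in the parental sensitive line.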

[36] = tested on: HepG2; assay: Growth inhibition of human HepG2 cells after 48 hrs by MTT assay; assay type: functional, cell-based; details: HepG2, 48 h; outline: as §2
[37] = tested on: A549; assay: Induction of apoptosis in human A549 cells assessed as late apoptotic cells at 2 nM after 24 hrs by Annexin V-FITC/propidium iodide staining based flow cytometry (reference value: 0.08%); assay type: functional
[38] = tested on: BJ; assay: Antiproliferative activity against human BJ cells after 48 hrs by MTT assay; assay type: cell-based; outline: as §2
[39] = tested on: A549; assay: Induction of apoptosis in human A549 cells assessed as live cells at 2 nM after 24 hrs by Annexin V-FITC/propidium iodide staining based flow cytometry (reference value: 98.84%); assay type: functional
[40] = tested on: MCF7; assay: Antiproliferative activity against human MCF7 cells after 48 hrs by MTT assay; assay type: functional, cell-based; details: MCF7, 48 h; outline: as §2

- inhibition [2]: 77.6%
SMILES: COc1ccc(N(C)c2nc(C)nc3ccccc23)cc1
- Activity [1]: Active

SMILES: COc1ccc(N(C)c2nc(C)nc3ccccc23)cc1 [VERUBULIN HYDROCHLORIDE]
- inhibition in vivo at 2.5 mg/kg [3]: 68.6%

SMILES: C[Se]c1ccc(N(C)c2nc(C)nc3ccccc23)cc1F
- IC50 [4]: 11 nM
- IC50 [5]: 5 nM
- Activity [6]: 12.82%
- Activity [7]: 60.89%
- Activity [8]: 1.52%
- IC50 [9]: 1270 nM
- Activity [10]: 34.36%
- Activity [11]: 16.6%
- Activity [12]: 79.71%
- Activity [13]: 10.96%
- IC50 [14]: 6 nM
- Ratio IC50 [15]: 9.5
- Activity [16]: 12.22%
- IC50 [17]: 5 nM
- IC50 [18]: 2 nM
- Ratio IC50 [19]: 9.5
- Activity [20]: 1.97%
- IC50 [21]: 9 nM
- IC50 [22]: 5 nM
- Activity [23]: 60.27%
- IC50 [24]: 7 nM
- IC50 [25]: 16 nM
- Activity [26]: 0.78%
- Activity [27]: 27.52%
- Activity [28]: 63.84%
- Activity [29]: 36.98%
- Ratio IC50 [30]: 8
- Activity [31]: 7.34%
- IC50 [32]: 19 nM
- Activity [33]: 25.29%
- IC50 [34]: 7 nM
- Ratio IC50 [35]: 3.67
- IC50 [36]: 4 nM
- Activity [37]: 2.46%
- IC50 [38]: 19 nM
- Activity [39]: 85.06%
- IC50 [40]: 9 nM

SMILES: Cc1nc(N(C)c2ccc([Se]C#N)cc2)c2ccccc2n1
- inhibition in vivo at 2.5 mg/kg [3]: 69.8%
